Results as given in article PMC7195875 (Science signaling, 2018).

Key:
RAW264.7 cells = test: Toxicity; type: cell-based, mouse; settings: read-out: TLR9 Toxicity EC50, Table 1
[1] = target: T1, full length human estrogen receptor α (Homo sapiens, UniProt P03372); test: Competitive radiometric estrogen receptor binding assay, ERα; settings: relative binding affinity, estradiol = 100
T1 sequence (P03372 1-595): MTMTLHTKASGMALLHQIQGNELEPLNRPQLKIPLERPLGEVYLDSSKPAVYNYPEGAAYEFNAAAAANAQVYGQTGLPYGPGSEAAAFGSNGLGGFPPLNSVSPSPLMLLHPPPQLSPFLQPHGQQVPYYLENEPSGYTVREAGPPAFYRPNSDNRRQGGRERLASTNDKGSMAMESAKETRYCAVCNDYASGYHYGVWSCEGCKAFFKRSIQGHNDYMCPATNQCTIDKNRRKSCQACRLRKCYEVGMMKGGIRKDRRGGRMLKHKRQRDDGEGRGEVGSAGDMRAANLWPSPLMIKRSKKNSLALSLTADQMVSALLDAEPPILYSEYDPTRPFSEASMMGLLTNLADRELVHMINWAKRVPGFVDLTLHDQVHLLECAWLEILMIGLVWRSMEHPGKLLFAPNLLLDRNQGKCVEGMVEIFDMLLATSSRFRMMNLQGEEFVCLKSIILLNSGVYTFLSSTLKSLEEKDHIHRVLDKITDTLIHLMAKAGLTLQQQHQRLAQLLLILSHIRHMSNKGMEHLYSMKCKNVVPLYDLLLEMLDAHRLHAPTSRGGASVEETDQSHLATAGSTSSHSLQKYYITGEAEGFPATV

[2] = target: full length human estrogen receptor β (Homo sapiens, UniProt Q92731); test: Competitive radiometric estrogen receptor binding assay, ERβ; settings: relative binding affinity, estradiol = 100
TIRAP-GyrB = TIRAP-GyrB (UniProt P0AES6+Q99JY1); test: NF-κB luciferase reporter, TIRAP-GyrB HEK293T cells, coumermycin-induced; type: cell-based, human
How it was run: (§1)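 HEK293T NF-κB luciferase reporter clones carried three NF-κB sites and GyrB fusions introduced by viral transduction with antibiotic selection. Cells received 100 nM coumermycin A1 plus test compound at 10 concentrations (56 μM–2.8 nM) in triplicate, 0.24% final DMSO. After 24 h, AlamarBlue (1 h, 37 °C) measured viability, then SteadyLite luminescence. Values were normalised to coumermycin alone (0%) and coumermycin + 30 μM PS-1145 (100%).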

MyD88-GyrB = MyD88-GyrB (UniProt P0AES6+Q99836); test: NF-κB luciferase reporter, MyD88-GyrB HEK293T cells, coumermycin-induced; type: cell-based, human
How it was run: as §1

TLR9 [3] = test: CpG-DNA-induced TNFα release from primary macrophages; type: cell-based, mouse; settings: six hours
How it was run: (§2)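 Macrophages came from bone marrow of female C57BL/6 mice, grown 6 d in DMEM with 10% FCS and 30% L-cell-conditioned medium. Cells were stimulated with the respective agonist for 6 h alongside graded test compound concentrations. TNFα in supernatants was measured by ELISA. Means ± SD of 3 independent experiments.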

TLR7 [4] = test: R848-induced TNFα release from primary macrophages; type: cell-based, mouse; settings: six hours
How it was run: as §2

TLR2 = test: Pam3Cys-induced TNFα release from primary macrophages; type: cell-based, mouse; settings: six hours
How it was run: as §2

TLR4 = test: LPS-induced TNFα release from primary macrophages; type: cell-based, mouse; settings: six hours
How it was run: as §2

Dectin-1 [5] = test: Curdlan-induced TNFα release from primary macrophages; type: cell-based, mouse; settings: six hours
How it was run: as §2

TLR9 [6] = test: Western blot of IκBα degradation and MAPK phosphorylation after CpG-DNA; type: cell-based, mouse
How it was run: (§3)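 Bone-marrow macrophages (6 d culture in L-cell-conditioned medium) were stimulated with the respective agonist with or without test compound. Lysates were immunoblotted for the indicated signaling proteins, with total p38 as loading control. Blots are representative of 3 independent experiments.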

TLR7 [7] = test: Western blot of NF-κB- and MAPK-pathway activation after R848; type: cell-based, mouse
How it was run: as §3

Dectin-1 [8] = test: Western blot of signaling after Curdlan; type: cell-based, mouse
How it was run: as §3

MyD88 signaling complex = MyD88 signaling complex (UniProt P0AES6+Q99836); type: cell-based, mouse; settings: 10 μM MPP, 1 μM CpG-DNA, RAW264.7
How it was run: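 RAW264.7 cells stably expressing FLAG-MyD88-GyrB were SILAC-labelled (light/medium/heavy) in Arg/Lys-free RPMI with 10% dialysed FBS. Heavy cells got 10 μM test compound for 20 min; medium and heavy were then stimulated with 1 μM CpG-DNA for 60 min. […] Quantitative MS gave fold-change versus unstimulated cells, with unique peptides counted.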

MyD88 homodimerization = MyD88 homodimerization (UniProt P0AES6+Q99836); test: Co-immunoprecipitation with MyD88-GyrB in RAW264.7 cells; type: cell-based, mouse; settings: co-IP
[9] = target: TIR-domain of MyD88 / full length MyD88 (Homo sapiens, UniProt Q99836); test: Co-IP of MyD88 TIR-domain with full-length MyD88 in HEK293T cells; type: cell-based
How it was run: (§4)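 HEK293T cells were transfected by Lipofectamine with epitope-tagged MyD88: FLAG full-length plus HA-TIR domain or DD domain. Test compound or DMSO was added 7 h post-transfection, and cells were lysed at 20 h for 20 min at 4 °C in HEPES pH 7.5 buffer with 0.5% NP-40. Cleared lysates underwent FLAG M2 resin IP for 1 h at 4 °C, then immunoblotting with densitometry. Blots represent 4 independent experiments.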

[10] = target: DD-domain of MyD88 / full length MyD88 (Homo sapiens, UniProt Q99836); test: Co-IP of MyD88 DD-domain with full-length MyD88 in HEK293T cells; type: cell-based
How it was run: as §4

R848-induced PBMC = settings: read-out: IC50 on R848-induced PBMC; cited from earlier work
[11] = tested on: IL-1β-induced NF-κB activity; settings: read-out: IC50 for IL-1β-induced NF-κB activity; cited from earlier work

Chain of full length human estrogen receptor β (Q92731 whole entry): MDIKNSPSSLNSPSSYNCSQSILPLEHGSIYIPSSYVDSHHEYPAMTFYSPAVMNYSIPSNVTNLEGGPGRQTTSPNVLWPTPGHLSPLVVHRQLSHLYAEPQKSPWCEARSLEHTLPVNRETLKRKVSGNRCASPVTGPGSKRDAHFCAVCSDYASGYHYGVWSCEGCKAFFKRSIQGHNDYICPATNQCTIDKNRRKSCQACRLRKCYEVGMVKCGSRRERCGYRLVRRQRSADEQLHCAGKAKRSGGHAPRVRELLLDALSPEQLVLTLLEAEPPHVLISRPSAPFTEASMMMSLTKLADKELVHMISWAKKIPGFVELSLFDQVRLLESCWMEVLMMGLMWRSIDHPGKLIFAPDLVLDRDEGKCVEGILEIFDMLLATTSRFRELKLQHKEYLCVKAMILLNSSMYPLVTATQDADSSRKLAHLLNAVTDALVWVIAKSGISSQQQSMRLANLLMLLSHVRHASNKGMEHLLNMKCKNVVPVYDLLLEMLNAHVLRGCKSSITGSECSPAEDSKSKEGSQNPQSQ

**Q.** For `Cc1c(-c2ccc(O)cc2)nn(-c2ccc(O)cc2)c1-c1ccc(OCCN2CCCCC2)cc1` [MPP, methyl-piperidino-pyrazole], which EC50 (RAW264.7 cells) is on record?
**A.** 13.2 ± 2.4 µM

**Q.** And the “RBA ERα” value [1]?
**A.** 12 ± 2

**Q.** And the “RBA ERβ” value [2]?
**A.** 0.05 ± 0.01

**Q.** And the “inhibition of TIRAP-mediated NF-κB activity” value (TIRAP-GyrB)?
**A.** low μM concentrations

**Q.** And the “inhibition of MyD88-mediated NF-κB activity” value (MyD88-GyrB)?
**A.** low μM concentrations

**Q.** What about the “TNFα release, CpG-DNA (TLR9)” value (TLR9 [3]) of the same molecule?
**A.** interfered with TNFα release

**Q.** And the “TNFα release, Resiquimod (R848; TLR7)” value (TLR7 [4])?
**A.** interfered with TNFα release

**Q.** What about the “TNFα release, Pam3Cys (TLR2)” value (TLR2) of the same molecule?
**A.** interfered with TNFα release

**Q.** And the “TNFα release, LPS (TLR4)” value (TLR4)?
**A.** interfered with TNFα release

**Q.** What about the “TNFα release induced by Curdlan” value (Dectin-1 [5]) of the same molecule?
**A.** did not reduce TNFα release

**Q.** And the “block of IκBα degradation and MAPK phosphorylation after CpG-DNA” value (TLR9 [6])?
**A.** almost completely

**Q.** What about the “block of NF-κB- and MAPK-pathway activation downstream of R848” value (TLR7 [7]) of the same molecule?
**A.** not completely

**Q.** What about the Curdlan-induced cell activation (Dectin-1 [8]) of the same molecule?
**A.** remained largely unaffected

**Q.** What about the “recruitment of activation-dependent MyD88-interacting proteins, including IRAK4” value (MyD88 signaling complex) of the same molecule?
**A.** almost completely blocked recruitment

**Q.** What about the “recruitment of endogenous MyD88 and IRAK4 to GyrB-MyD88” value (MyD88 homodimerization) of the same molecule?
**A.** inhibited recruitment of endogenous MyD88 and IRAK4

**Q.** And the “interaction of the TIR-domain with full length MyD88” value [9]?
**A.** strongly reduced

**Q.** What about the “interaction of the DD-domain with full length MyD88” value [10] of the same molecule?
**A.** but not the DD-domain

**Q.** For `CC[C@@H]1[C@H](F)C(=O)N[C@@H]1COc1nccc2cc(C(N)=O)c(OC)cc12` [Pf-06650833, 1-{[(2S,3S,4S)-3-Ethyl-4-fluoro-5-oxopyrrolidin-2-yl]methoxy}−7-methoxyisoquinoline-6-carboxamide], which IC50 (R848-induced PBMC) is on record?
**A.** 0.0024 µM

**Q.** With `NC(=O)[C@H]1CCS[C@@H]2C[C@]3(CCCN3C(=O)Cc3ccc(NC(=O)COc4ccc(Cl)cc4Cl)cc3)C(=O)N12` [ST2825] as the molecule, how does the IC50 [11] read?
**A.** > 10 µM
